ADAM17 inh: inhibitors of human ADAM17; recombinant ADAM17, EDANS/DABCYL FRET peptide cleavage; P78536; AID 720648; actives 0.83% (n = 370,000); inhibition, % at 6.95 µM;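 active = inhibition above the mean of compounds lying between control limits plus 3 SD, set per campaign, cut at about 8.5% in these data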
Target sequence (P78536 215-824 limits assumed): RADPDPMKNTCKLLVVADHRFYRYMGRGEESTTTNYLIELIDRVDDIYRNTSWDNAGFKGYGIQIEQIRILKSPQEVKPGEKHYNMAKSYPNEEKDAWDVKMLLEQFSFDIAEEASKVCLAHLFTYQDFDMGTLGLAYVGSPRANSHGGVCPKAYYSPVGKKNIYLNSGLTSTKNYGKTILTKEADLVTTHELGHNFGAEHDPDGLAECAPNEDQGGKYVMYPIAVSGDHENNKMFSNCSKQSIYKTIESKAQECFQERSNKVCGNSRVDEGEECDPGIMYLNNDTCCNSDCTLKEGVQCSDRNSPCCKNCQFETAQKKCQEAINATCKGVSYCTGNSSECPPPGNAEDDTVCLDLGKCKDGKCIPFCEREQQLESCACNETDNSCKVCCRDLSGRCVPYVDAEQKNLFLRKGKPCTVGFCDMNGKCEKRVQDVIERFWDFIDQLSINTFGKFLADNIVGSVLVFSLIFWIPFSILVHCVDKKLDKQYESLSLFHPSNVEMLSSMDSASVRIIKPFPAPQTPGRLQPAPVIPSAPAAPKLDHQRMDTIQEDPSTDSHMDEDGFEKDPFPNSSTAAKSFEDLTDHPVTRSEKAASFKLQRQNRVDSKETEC
aDG glyco up: increases alpha dystroglycan glycosylation. activation, % at 10 µM. Pro5-aDG cells, alpha-DG glycosylation AlphaScreen (IIH6); 0% Pro5, 100% B10-LARGE cell signal. actives 0.22% (n = 360,000);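 active = activation of at least 8% versus controls, or a plate z-score of at least 8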;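 also: Pro5 are CHO cells carrying HIG-tagged alpha-DG that lacks glycosylation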
Hep lipid drop: hepatic lipid droplet formation modulation; AML12 mouse hepatocytes, oleate lipid droplets, BODIPY imaging; inhibition, % at 6.5 µM; AID 1656; actives 0.4% (n = 240,000);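 active = lipid droplet intensity inhibited by at least 50%, with more than 500 cells counted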
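Assay system: AML12 mouse liver cells | Compound dosing: One dose, 6.5 µM compound | Read-out basis: Droplet intensity reduction, % inhibition | Measured by: Fluorescence imaging, 20x objective, two fields per well | Schedule: Overnight treatment with compound plus oleate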
MPTP inh: inhibitors of mitochondrial permeability transition pore; inhibition, % at 10 µM; actives 1.4% (n = 360,000); isolated mouse mitochondria, Ca2+ swelling absorbance, 30 min; AID 602449;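 active = inhibition of 50% or more, scaled per plate between neutral and stimulator controls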
V-ATPase pH: regulators of yeast V-ATPase proton transport. response, % at 10 µM. AID 504577. S. cerevisiae, pHLuorin cytosolic pH fluorescence. actives 0.37% (n = 350,000); in the data active = response mostly above about 7.3%, no sharp cut-off; inactive = mostly below about 5.4%; also: actives read high
ADAM10 inh: inhibits human ADAM10 | O14672 | recombinant ADAM10, EDANS/DABCYL FRET peptide cleavage, 3 h | inhibition, % at 7 µM | actives 0.62% (n = 370,000);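 active = inhibition above a per-campaign cutoff equal to the mean of compounds falling between control-based bounds plus 3 SD, cut at about 20% in these data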
Lipid drop inh: confirmation of inhibitors of hepatic lipid droplet formation | shares compounds with Hep lipid drop | AML12 mouse hepatocytes, BODIPY lipid droplet imaging; droplets induced with 100 µM oleic acid | inhibition, % at 5.2 µM | actives 65% (n = 870) | AID 463183;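 active = inhibition of lipid droplet metric at least 50%, with more than 300 cells in each of four replicates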
AML12 cytotox: AML12 hepatocyte cytotoxicity (counter-screen); shares compounds with Hep lipid drop; AML12 mouse hepatocytes, DAPI nuclear morphology cytotoxicity imaging; hits give high values; cells fed 100 µM oleate overnight; z-score at 5 µM; actives 3% (n = 870); in the data active = z-score above about 6.3;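 also: compound exposure lasted overnight at 37 °C before fixation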
AML12 tox conf: AML12 hepatocyte cytotoxicity, confirmed. shares compounds with Hep lipid drop. cytotoxicity, % at 50 µM. AID 463219. 530 tested, under 10 active. AML12 mouse hepatocyte viability, ATP luminescence; cells loaded with 100 µM oleic acid;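 active = cytotoxicity above 50% in each of four replicates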;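 also: compound exposure lasted overnight at 37 °C before the ATP read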
Numbers stand for hits; i = inactive; nt = no result shown. Hits are enriched below; roughly 3.1% of the tested compounds scored in any of these assays.

SMILES	ADAM17 inh	aDG glyco up	Hep lipid drop	MPTP inh	V-ATPase pH	ADAM10 inh	Lipid drop inh	AML12 cytotox	AML12 tox conf
COc1ccc(OC)c(NC(=O)CCCNC(=O)c2ccc(Cl)cc2)c1	i	i	58	i	i	i	73	i	i
O=C(CSCC(=O)N1CCCc2ccccc21)Nc1nc(-c2ccccc2)cs1	i	i	69	i	i	i	90	i	i
COc1ccccc1-n1c(SCC(=O)Nc2cccc(S(N)(=O)=O)c2)nc2ccccc2c1=O	i	i	i	i	i	i	nt	nt	nt
COc1ccc(/C=C(\NC(=O)c2cccs2)C(=O)Nc2cccc3ccccc23)cc1OC	i	i	84	i	i	i	102	i	i
CCOc1cc2c(cc1OCC)C(c1ccccc1)N(c1ccccc1)C(=O)C2 (stereo unspecified)	i	i	89	i	i	i	107	i	i
Cc1ccc(-c2cc(C(=O)NN=Cc3ccc(-c4ccccc4)cc3)[nH]n2)cc1C	i	nt	nt	nt	nt	i	nt	nt	nt
CCOc1ccc(NC(=O)CCSc2nc3c(c(CC)c2C#N)C(=O)CC(C)(C)C3)cc1	i	i	55	i	i	i	86	i	i
CCOc1ccc(CCNC(=O)c2cccs2)cc1OCC	i	i	75.6	i	i	i	99.5	i	i
CC(C)N1CCC1(C)C(=O)Nc1cccc2ccccc12 (stereo unspecified)	i	i	nt	i	nt	i	nt	nt	nt
COc1ccc(C(=O)OC(C)C(=O)NC(C)CCc2ccccc2)cc1[N+](=O)[O-] (stereo unspecified)	i	i	68	i	i	i	109	i	i
CC(=NNC(=O)CSc1nnc(-c2ccccc2)n1-c1ccccc1)c1cccc([N+](=O)[O-])c1	i	nt	nt	nt	nt	i	nt	nt	nt
CCOC(=O)[C@@]12CCCC=C1N(CCc1ccc(Cl)cc1)C(=O)[C@H]2CC(=O)N1CCSCC1	i	nt	nt	nt	nt	i	nt	nt	nt
CCCc1cc(N2CCCC2)n2nc(C)c(-c3ccccc3)c2n1	i	i	60	i	i	i	99	i	i
COc1cccc(C(O)c2nc(-c3cccc(C(F)(F)F)c3)cs2)c1 (stereo unspecified)	i	i	nt	i	nt	i	nt	nt	nt
CC1(C)OC(c2ccccc2)=C/C(=C/C=C2C(=O)c3ccccc3C2=O)O1	i	i	73	i	i	i	i	i	nt
CCN(CC)S(=O)(=O)c1ccc(N2C(=O)CC2(/C=C/c2ccccc2)C(=O)NC2CCCC2)cc1 (stereo unspecified)	i	i	63	i	i	i	i	i	nt
CC(C)CN1C(=O)C[C@]2(C(=O)N(C)c3ccc(NC(=O)C(F)(F)F)cc32)C1c1ccccc1 (stereo partly specified)	i	nt	nt	nt	nt	i	nt	nt	nt
CN1CC(=O)Nc2ccc([N+](=O)[O-])cc2C1=O	i	i	91.4	i	i	i	i	i	nt
O=S1(=O)C=CCN1Cc1cn(Cc2ccc(F)cc2)nn1	i	nt	nt	nt	nt	i	nt	nt	nt
CCc1ccccc1NS(=O)(=O)c1cc2c(cc1C)n(C)c(=O)c(=O)n2C	i	i	85	i	i	i	105	i	i
C[C@@]12C[C@@H]3C(=O)N(Cc4ccccc4)CC(=O)N3[C@@H]1N(S(=O)(=O)c1ccccc1)c1ccccc12	i	nt	nt	nt	nt	i	nt	nt	nt
O=S1(=O)c2ccc(N3CCSCC3)cc2Oc2ccccc2CN1Cc1cn(Cc2cccc(F)c2)nn1	i	nt	nt	nt	nt	i	nt	nt	nt
Cc1nn2c(N3CCOCC3)cc(C(C)C)nc2c1-c1ccccc1	i	i	i	i	i	i	nt	nt	nt
Cc1ccc(CNC(=O)c2ccc(N3CCC4(CC3)CC(c3ccccc3)=NO4)c(NC(=O)c3ccc(Br)cc3)c2)cc1	i	i	73.1	i	i	i	104.4	i	i
CO[C@H]([C@H](C)/C=C/N(C)C=O)[C@@H](C)C(=O)CC[C@H](C)[C@H](O)[C@H](C)[C@H]1OC(=O)/C=C/C(C)=C/C[C@H](O)C[C@@H]2C=CC[C@@H](C[C@H](OC)[C@@H](CO)[C@@H](OC)C[C@@H](OC)[C@@H]1C)O2	i	nt	nt	nt	nt	i	nt	nt	nt
O=C(CC1CCCC1)N[C@@H](Cc1cccnc1)C(=O)N1CCC[C@H]1C(=O)NCCc1ccccc1Cl	i	nt	nt	nt	nt	i	nt	nt	nt
Cc1nn(Cc2ccc(F)cc2)c(C)c1NC(=O)C1c2ccccc2Oc2ccccc21	i	i	62	i	i	i	92	i	i

Bioassay records from PubChem.
